# Source: PMC8785363 (Leukemia, 2019)
# What was measured:
# primary CLL cells [1] = assay: Induction of apoptosis / cell death in primary CLL cells; format: cell-based, human
# [2] = Human serum protein binding; format: in vitro ADME; settings: human
# FBS protein binding = format: in vitro ADME, bovine; settings: bovine
# FBS protein = FBS protein binding; format: in vitro ADME, bovine; settings: 22 h incubation with the serum; mean ± SD, triplicate
# Bcl-2 = assay: Immunoblot of Bcl-2 protein level in CLL cells; format: cell-based, human; settings: 24 h
# [3] = human serum and fetal bovine serum; cited from earlier work
# primary CLL cells [4] = assay: Protein synthesis by [3H]leucine incorporation in primary CLL cells; format: cell-based, human; settings: primary CLL samples, 4 h after exposure
# Bcl-XL = assay: Immunoblot of Bcl-XL protein level in CLL cells; format: cell-based, human
# Outline: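 Primary CLL cells from patients (informed consent) exposed to test compound, then immunoblotted for Bcl-XL alongside Mcl-1, Bcl-2 and PARP. Cleaved PARP served as the apoptosis marker. Three CLL patient samples were run, and one representative blot is shown.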
# primary CLL cells [5] = assay: Mitochondrial outer membrane permeabilization; format: cell-based, human; settings: read-out: IC50 for MOMP induction; 24 h, DiOC6(3) staining; mean ± SD in 15 CLL samples
# Human serum protein = Human serum protein binding; format: in vitro ADME; settings: 22 h incubation with the serum, mean ± SD, triplicate
# Mcl-1 = assay: Immunoblot of Mcl-1 protein level in CLL cells; format: cell-based, human; settings: 24 h
# [6] = tested on: B cells from healthy donors; assay: Toxicity toward B cells from healthy donors; format: cell-based, human; settings: n=3
# [7] = tested on: T cells from healthy donors; assay: Toxicity toward T cells from healthy donors; format: cell-based, human; settings: n=3
smiles,measurement,setting,value
"CC(/C=C/C(C)=C/[C@@H]1Cc2nc(cs2)[C@@H](C)C[C@@H](N)CC(=O)O[C@@H](C)C/C(C)=C/C=C\C(=O)O1)=C\CN(C)C [PatA (1), Pateamine A, reference compound]",IC50,"primary CLL cells [1]; Homo sapiens, CLL cell, 24 h, read-out: IC50, μM 10% FBS",0.13 ± 0.08 µM
same,IC50,"primary CLL cells [1]; Homo sapiens, CLL cell, 24 h, read-out: IC50, μM 10% Plasma",0.12 ± 0.09 µM
same,recovery at 22 h,[2],80.4 ± 12.8%
same,fraction unbound at 22 h,[2]; serum,0.026
same,recovery at 22 h,"FBS protein binding; FBS protein binding (%) Recovery, 22 h incubation with the serum, mean ± SD, triplicate",86.2%
same,fraction unbound at 22 h,FBS protein binding; serum,0.013
same,FBS protein binding (%) Recovery,FBS protein,86.3 ± 4.3%
"CC(/C=C/C(C)=C/[C@@H]1Cc2nc(cs2)CCCCC(=O)O[C@@H](C)C/C(C)=C/C=C\C(=O)O1)=C\CN(C)C [DMDA PatA (2), des-methyl, des-amino PatA]",effect on Bcl-2 expression,Bcl-2,without affecting the expression
same,stability in human serum compared with fetal bovine serum,[3],similar
same,inhibition of protein synthesis ([3H]leucine incorporation),primary CLL cells [4],inhibited protein synthesis
same,times less potent than PatA,primary CLL cells [1]; CLL cells in media with 10% autologous patient plasma,about 30 times
same,IC50,"primary CLL cells [1]; read-out: IC50 in one sample with 19% del11q, single CLL sample with 19% del11q",4.32 µM
same,effect on Bcl-XL expression,Bcl-XL,without affecting the expression
same,IC50,primary CLL cells [5],4.92 ± 1.4 µM
same,Human serum protein binding (%) Fraction Bound,Human serum protein,99.6 ± 0.1%
same,Human serum protein binding (%) Recovery,Human serum protein,38.1 ± 7.5%
same,Human serum protein binding (%) Fraction Bound,Human serum protein; listed as DMDAPatA,99.7%
same,Human serum protein binding (%) Recovery,Human serum protein; listed as DMDAPatA,31.4%
same,FBS protein binding (%) Fraction Bound,FBS protein,99.1 ± 0.1%
same,FBS protein binding (%) Recovery,FBS protein,78.3 ± 2.7%
same,effect on Mcl-1 protein level,Mcl-1,reduced levels
"CC(/C=C/C(C)=C/[C@@H]1Cc2nc(cs2)CC[C@@H](N)CC(=O)O[C@@H](C)C/C(C)=C/C=C\C(=O)O1)=C\CN(C)C [Compound 3, des-methyl PatA]",toxicity to normal B cells compared with CLL cells / PatA,[6],significantly lower toxicity
same,toxicity to normal T cells compared with CLL cells / PatA,[7],significantly lower toxicity
same,Human serum protein binding (%) Fraction Bound,Human serum protein,86.7 ± 4.7%
same,Human serum protein binding (%) Recovery,Human serum protein,54.0 ± 2.6%
